Screening results deposited in PubChem BioAssay by several laboratories.
PAFAH1B3 FP inh: inhibitors of human PAFAH1B3. inhibition, % at 3.39 µM. recombinant PAFAH1B3, FP-rhodamine probe, fluorescence polarization. hit rate 0.28% among 340,000. Q15102;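 active = inhibition above the screen-wide average of all tested compounds plus 3 SD, cut at about 25% in these data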;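 also: 0% = enzyme with DMSO only and 100% = wells lacking PAFAH1B3 protein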
Target sequence (Q15102 whole entry, looked up): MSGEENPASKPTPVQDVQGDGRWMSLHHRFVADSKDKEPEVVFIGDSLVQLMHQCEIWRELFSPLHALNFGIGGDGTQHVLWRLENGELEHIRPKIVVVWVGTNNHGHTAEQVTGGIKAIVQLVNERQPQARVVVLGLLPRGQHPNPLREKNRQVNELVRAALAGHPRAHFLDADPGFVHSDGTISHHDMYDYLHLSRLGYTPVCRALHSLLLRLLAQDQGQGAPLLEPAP
PAFAH1B2 FP inh: inhibitors of human PAFAH1B2. AID 492953. inhibition, % at 3.39 µM. recombinant PAFAH1B2, FP-rhodamine activity probe, fluorescence polarization. P68402. hit rate 1.2% among 340,000;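 active = inhibition above the mean of all tested compounds plus 3 SD, cut at about 24% in these data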;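 also: 0% = enzyme with DMSO and 100% = wells lacking PAFAH1B2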
Target sequence (P68402 whole entry, looked up): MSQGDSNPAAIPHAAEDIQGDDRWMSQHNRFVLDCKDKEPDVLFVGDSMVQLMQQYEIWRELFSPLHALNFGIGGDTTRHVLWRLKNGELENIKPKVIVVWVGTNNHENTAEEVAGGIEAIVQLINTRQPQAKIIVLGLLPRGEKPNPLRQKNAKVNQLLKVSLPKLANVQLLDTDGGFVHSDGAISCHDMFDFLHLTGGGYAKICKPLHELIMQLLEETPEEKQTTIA
PAFAH2 inh: inhibitors of human PAFAH2; recombinant PAFAH2, FP-rhodamine activity probe, fluorescence polarization; inhibition, % at 3.39 µM; hit rate 0.99% among 340,000;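 active = inhibition above the mean over all tested compounds plus 3 SD, cut at about 30% in these data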;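 also: inhibitors block probe labeling of enzyme so polarization drops; 0% = enzyme with DMSO and 100% = wells lacking PAFAH2 protein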
pPAFAH FP inh: inhibitors of human plasma PAF acetylhydrolase (pPAFAH); Q13093; inhibition, % at 3.39 µM; recombinant pPAFAH, FP-rhodamine probe fluorescence polarization; AID 463082; hit rate 1.5% among 330,000;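 active = inhibition above the mean inhibition across the screen plus 3 SD, cut at about 25% in these data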;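 also: inhibitors block binding of the rhodamine activity-based probe so polarization drops; 0% = enzyme with DMSO and 100% = wells lacking pPAFAH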
Apaf1 inhib: blocks human Apaf-1 apoptosome activity. O14727. reconstituted apoptosome caspase-3 activity, DEVD-Rh110 fluorescence. inhibition, % at 20 µM. hit rate 0.71% among 330,000. AID 489030; active = inhibition of at least 40% at 20 µM;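 also: plate controls were DMSO wells for no effect and DEVD-CHO caspase inhibitor wells for full effect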
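Medium: Hepes buffer, pH 7.5 / System: biochemical Apaf-1 apoptosome reconstitution / Measured by: Rh110 fluorescence, excitation 480 nm, emission 540 nm / Times: compound with Apaf-1, dATP, procaspase-3 30 min, then 50 min reaction, room temperature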
Starred values were filed as active, the others as inactive; . = not tested or not shown. Hits are enriched below; roughly 3.1% of the tested compounds scored in any of these assays.

SMILES	PAFAH1B3 FP inh	PAFAH1B2 FP inh	PAFAH2 inh	pPAFAH FP inh	Apaf1 inhib
NC(=O)c1ccc(NC(=O)COC(=O)C2(c3ccccc3F)CCCC2)cc1	8	27*	2	-1	13
COc1ccc(-n2nc(C(=O)N(C)C)nc2-c2ccccc2)cc1	2	2	-2	0	-14
Cn1cnnc1SCc1ccc(-c2ccc(Br)cc2)o1	9	4	3	26*	11
CN(C)C(=O)CCc1ccc2c3c([nH]c2c1)[C@]1(C)[C@@H](C(=O)N2CCCCC2)C[C@H](CC(=O)NCC24CC5CC(CC(C5)C2)C4)C(=O)N1CC3	7	5	1	31*	26
COc1ccc([N+](=O)[O-])cc1N(CC(=O)NCCSc1ccc(C)cc1)S(C)(=O)=O	4	31*	8	-7	-3
O=S(=O)(Nc1ccc2c(c1)nc1n2CCN(Cc2ccccc2)C1)c1ccccc1	-8	8	8	26*	24
CCOC(=O)N1CCN(C(=O)CCc2ccc(S(=O)(=O)NC(C)(C)C)cc2)CC1	0	1	0	.	-1
CCN(CC(=O)NCc1ccc(F)cc1)C(=O)CN1CCN(c2cc(Cl)ccc2C)CC1	10	-2	4	6	12
O=C1CSC(c2cccc([N+](=O)[O-])c2)N1C1CC2CCC1C2 (configuration not stated)	-2	24*	2	0	-10
Cc1ccc(/C=C2\C(=O)ON=C2c2ccccc2)o1	.	.	.	-7	6
Cc1ccc2nc3n(c(=O)c2c1)-c1ccc(Cl)cc1C(=O)NC3CC(C)C (configuration not stated)	.	.	.	2	17
O=C(NCC1CCCO1)c1onc(CSc2ccc(Cl)cc2)c1C(=O)O (configuration not stated)	5	25*	-1	12	2
CC1=NOC(=O)/C1=C/c1ccc(-c2ccc(Cl)cc2)o1	11	10	32*	12	15
O=C(Nc1ccc(S(=O)(=O)N2CCOCC2)cc1)c1ccc(Cl)cc1Cl	2	1	-5	9	4
CC(OCC(O)CN(C)Cc1nc2ccccc2c(=O)[nH]1)c1ccc(Cl)cc1 (configuration not stated)	-3	28*	1	7	5
Cc1cc(Br)ccc1NC(=O)CN(C)C(=O)CN1C(=O)NC(C)(C2CC2)C1=O (configuration not stated)	7	-2	-3	-4	-3
COc1ccc(CCNC(=O)c2nnc(Cc3ccc(Cl)cc3)o2)cc1OC	8	-8	-6	28*	4
COc1cc(/C=N/N2CCN(c3ccc(Cl)cc3)CC2)cc(OC)c1OC(C)=O	9	25*	-2	0	11
CCN(CC)c1ccc(NC(=O)CCS(=O)(=O)c2ccc(Br)cc2)c(C)c1	3	11	2	16	-136
Cc1ccc(CNC(=O)Cn2cccc2C(=O)c2ccccc2C)cc1	7	27*	1	6	1
COc1cc(-c2nc3sc(C)c(C)c3c(=O)o2)cc(OC)c1OC	5	-2	-2	6	2
COc1ccc(Cn2c(=O)[nH]c3cc(C(=O)N4CCN(c5ccc(C(C)=O)cc5)CC4)ccc3c2=O)cc1	4	0	5	1	23
COc1ccccc1Nc1nc(-c2sc(N)nc2C)cs1	16	7	13	27*	8
Nc1c(N(Cc2ccco2)C(=O)c2ccccc2F)c(=O)[nH]c(=O)n1Cc1ccccc1	6	6	0	.	-1
Cc1nc2ccccc2n1CCC(=O)O	8	0	0	-1	5
SMILES	PAFAH1B3 FP inh	PAFAH1B2 FP inh	PAFAH2 inh	pPAFAH FP inh	Apaf1 inhib
CC(=O)Nc1ccc(Nc2nc3ccccc3nc2NS(=O)(=O)c2ccc(Cl)c([N+](=O)[O-])c2)cc1	31*	23	52*	.	.
CSc1ccccc1OCc1cc(C(=O)NCCC2=CCCCC2)no1	5	7	-6	1	11
CCCC(NC(=O)COc1cc2c(c3oc(=O)cc(C)c13)CCC(C)(C)O2)C(=O)O (configuration not stated)	-3	9	13	7	6
COc1cc(/C=C2\CCc3c2nc2ccccc2c3C(=O)O)cc(OC)c1OC	11	-1	18	32*	2
O=C1NC(=Nc2ccccc2)S/C1=C\c1cccnc1	9	5	10	7	-6
COCCN(C(=O)CSc1nnc(-c2ccco2)n1C)c1c(N)n(CC(C)C)c(=O)[nH]c1=O	7	6	3	-5	7
Cc1ccc(S(=O)(=O)Nc2ccccc2C(=O)Nc2nc(-c3ccc(F)cc3)cs2)cc1	-2	2	0	25*	16
COc1ccc(NS(=O)(=O)c2ccc(N3CCCC3)c(NC(=S)Nc3ccc(SC(F)F)cc3)c2)cc1	-2	1	4	34*	5
CCN(CC)c1nc2c3c(nc4c(c3c1C#N)CC(=O)N4c1ccc(Cl)cc1)NC(C)=N2	14	15	15	64*	17
CCCC(=O)NCc1ccc2c(c1)cc(C)n2C	-2	0	-9	5	-1
CCOC(=O)c1c2c(n(-c3ccc(OC)cc3)c1C)C(=O)C(=O)c1ccccc1-2	77*	31*	56*	.	.
COc1ccc(OCC(=O)NNC(=S)NC(=O)c2ccc(Br)o2)cc1	5	6	1	8	4
CCOC(=O)Cc1cc(=O)n2[nH]c(-c3ccc(C)cc3)cc2n1	-1	3	6	34*	-10
CCCCN(C(=O)c1ccc(Cl)c(S(=O)(=O)N2CCOCC2)c1)c1c(N)n(CCC)c(=O)[nH]c1=O	0	5	1	2	-2
CN(CC(=O)NCc1ccc(F)cc1)Cc1ccc(Br)cc1	-1	25*	-4	-1	13
CN1CCN(C2=C(Cl)C(=O)c3ccccc3C2=O)CC1	66*	39*	57*	.	.
O=C1NCCOC(=O)[C@H](Cc2ccc(F)cc2)C/C=C\C[C@H]1CC(=O)N(CCO)Cc1ccccc1	4	30*	0	7	-6
CCCNC(=O)c1cccc(S(=O)(=O)N2CC3(C)CC2CC(C)(C)C3)c1 (configuration not stated)	0	26*	1	-1	-7
CC(OC(=O)Cc1c[nH]c2ccccc12)C(=O)NC1CCCCC1C (configuration not stated)	7	8	6	-1	5
CCOC(=O)c1c(NC(=O)C(C)Sc2cccc[n+]2[O-])sc2c1CCN(Cc1ccccc1)C2 (configuration not stated)	7	-2	-16	33*	.
C#CCOCCOCCOCCNc1nc(N2CCN(C(=O)[C@H](CCCN=C(N)N)n3cc(C(N)[C@@H](C)CC)nn3)CC2)nc(N2CCN(C(=O)[C@H](CCC(=O)O)n3cc([C@@H](N)CCCCN)nn3)CC2)n1 (some centres not stated)	10	5	10	0	22
Cc1ccc(C(=O)Nc2ccsc2C(=O)O)cc1	5	-1	7	-3	6
CN=c1scc(C)n1/N=C/c1ccc(O)cc1	11	2	-3	-1	1
COC(=O)c1sc(-c2ccc(Cl)cc2)cc1NC(=O)COCC(=O)O	3	43*	1	15	13
CCOC(=O)Cc1cc(=O)n2[nH]cc(-c3cccc(Br)c3)c2n1	8	13	31*	31*	13
O=c1[nH]c2ccc(Cl)cc2c(O)c1-c1ccccc1	10	2	2	-3	-4
O=C(O)C1OC(Oc2c(-c3ccc(O)c(O)c3)oc3cc(O)cc(O)c3c2=O)C(O)C(O)C1O (configuration not stated)	.	.	.	-2	4
